# Screens deposited in PubChem by The Scripps Research Institute Molecular Screening Center.
# M4 PAM: human M4 muscarinic receptor positive allosteric modulators, primary screen, CHO-K1 cells, Fluo-8 calcium fluorescence. Muscarinic acetylcholine receptor M4 (Homo sapiens), P08173. CHO-K1 hM4/Gqi5, ACh EC20; 0% = ACh EC20, 100% = maximal ACh. activation, % at 3 µM. 0.4% of 360,000 active. AID 624126, 2012;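 active = activation above its plate's cutoff, the mean activation of sample wells plus 3 SD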
# Target sequence (P08173 whole entry, looked up): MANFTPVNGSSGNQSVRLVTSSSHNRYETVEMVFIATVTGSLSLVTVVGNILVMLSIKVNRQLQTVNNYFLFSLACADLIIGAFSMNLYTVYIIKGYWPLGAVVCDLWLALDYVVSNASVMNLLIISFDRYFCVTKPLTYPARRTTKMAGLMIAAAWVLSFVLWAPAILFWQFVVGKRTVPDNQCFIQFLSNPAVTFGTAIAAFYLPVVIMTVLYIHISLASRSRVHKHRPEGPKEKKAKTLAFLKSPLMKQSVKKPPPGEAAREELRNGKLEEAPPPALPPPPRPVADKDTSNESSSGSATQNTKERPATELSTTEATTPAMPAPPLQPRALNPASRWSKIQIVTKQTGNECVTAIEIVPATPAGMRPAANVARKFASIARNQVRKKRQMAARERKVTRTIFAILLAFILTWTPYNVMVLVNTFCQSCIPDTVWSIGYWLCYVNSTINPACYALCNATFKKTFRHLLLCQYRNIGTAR
# M5 antag: human M5 muscarinic receptor antagonists, primary screen, CHO cells, Fluo-8 calcium fluorescence; CHO-hM5 cells, ACh EC80; inhibition, % at 3 µM; 0.59% of 360,000 active;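 active = inhibition above a per-plate cutoff, the mean of that plate's test compounds plus 3 SD, cut at about 27% in these data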;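 also: 0% = acetylcholine EC80 with DMSO and 100% = DMSO without agonist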
# M4 antag: human M4 muscarinic receptor antagonists, primary screen, CHO cells, Fluo-8 calcium fluorescence; Muscarinic acetylcholine receptor M4 (Homo sapiens), P08173; CHO-hM4 cells, ACh EC80; inhibition, % at 3 µM; 0.73% of 360,000 active; AID 624125, 2012;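 active = inhibition above its plate's cutoff, the mean inhibition of sample wells plus 3 SD, cut at about 27% in these data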;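 also: 0% = acetylcholine EC80 with DMSO and 100% = DMSO without agonist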
# M5 PAM: human M5 muscarinic receptor positive allosteric modulators, primary screen, CHO-K1 cells, Fluo-8 calcium fluorescence; AID 624038, 2012; activation, % at 3 µM; 0.3% of 360,000 active; CHO-K1 hM5, ACh EC20 PAM; 0% = ACh EC20, 100% = ACh EC100;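 active = activation above the run cutoff, the mean activation of all test compounds plus 3 SD, cut at about 18% in these data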
#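 System: CHO-K1 hM5 cells. Reagent: acetylcholine, EC20 level. Compound dosing: single dose, 3 µM nominal final test concentration. Timing: Post-acetylcholine fluorescence recording 140 s. Detection: Fluo-8 calcium fluorescence. Read-out: % activation, ACh-normalized. Benchmarks: ACh EC20 and EC100 wells. Repeats: singlicate, one well per test compound.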
# M4 ag: human M4 muscarinic receptor agonists, primary screen, CHO-K1 cells, Fluo-8 calcium fluorescence. Muscarinic acetylcholine receptor M4 (Homo sapiens), P08173. CHO-K1 hM4/Gqi5; vehicle 0%, full acetylcholine response 100%. activation, % at 3 µM. 0.14% of 360,000 active. AID 624127, 2012;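 active = activation above the run mean over all test wells plus 3 SD, cut at about 32% in these data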;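 also: peak over basal fluorescence ratio per well then scaled between controls; 0% = DMSO wells and 100% = acetylcholine at EC100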
# CHRM5 agonist: human M5 muscarinic receptor agonists, primary screen, CHO-K1 cells, Fluo-8 calcium fluorescence | CHO-K1 hM5 cells; 0% DMSO wells, 100% maximal acetylcholine response | activation, % at 3 µM | 0.19% of 360,000 active | AID 624037, 2012;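 active = activation above the run's mean over test compounds plus 3 SD, cut at about 23% in these data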;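 also: signal is peak over basal fluorescence ratio across the kinetic read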
# Active calls of the source: *. Compounds with a hit are over-represented: about 1.9% of the library has one in this group of screens.
SMILES,M4 PAM,M5 antag,M4 antag,M5 PAM,M4 ag,CHRM5 agonist
Cc1ccc(S(=O)(=O)c2cccc(S(=O)(=O)N3CCCC3)c2)cc1S(=O)(=O)N1CCCC1,-33,17,81*,-16,9,-5
O=C(Nc1nc(-c2ccccc2)cs1)c1ccco1,-5,-8,7,-1,0,11
c1ccc(-n2nnnc2Oc2ccc(-c3nnco3)cc2)cc1,-2,79*,9,-25,1,84*
CSc1nc(-c2ccc(Cl)cc2)c(C#N)c(=O)n1C,20*,-3,-10,4,2,3
CC(NCCC(c1ccccc1)c1ccccc1)c1ccccc1 (stereo not drawn),-16,9,45*,-14,9,4
CCOC(=O)Cn1c(=N)n(CCOc2ccc3ccccc3c2)c2ccccc21,-9,10,9,-21,39*,6
COC(=O)c1ccc2c(c1)sc(=NC(=O)CCS(=O)(=O)c1ccccc1)n2C,18*,-10,-6,2,8,4
CN(CC1COc2ccccc2O1)C(=O)c1cc(COc2c(F)cccc2F)on1 (stereo not drawn),3,6,-8,-2,6,-4
CCOC(=O)C1=NOC2(C1)C(=O)Nc1ccc(OC)cc12 (stereo not drawn),6,-4,0,2,1,2
CCN(CC)CCN(C(=O)c1ccc2ccccc2c1)c1nc2ccc(F)cc2s1,18*,1,-7,1,1,-6
N=C(N)SCC1=CCS(=O)(=O)C1,-9,31*,21,-20,19,-2
Cc1nn(-c2ccccc2)c(C)c1C(=O)OC(C)C(=O)NC1CCCCC1C (stereo not drawn),2,6,1,-8,6,5
CCC(C)(C)NC(=O)C(c1ccco1)N(C(=O)CNC(=O)c1cccs1)c1cccnc1 (stereo not drawn),4,29*,-12,29*,6,-1
CCOC(=O)[C@]12CCCC=C1N(Cc1ccc3c(c1)OCO3)C(=O)[C@H](CC(=O)N1CCN(C(=O)C3CC3)CC1)C2,-1,6,6,-5,2,2
CC(C)(C)c1cc(-c2nc(N)nc(N)n2)c(O)c(C(C)(C)C)c1,10,-13,-1,24*,0,5
COCC(=O)N(Cc1cc2ccc(C)cc2[nH]c1=O)c1cccc(C)c1,-5,-8,-4,1,0,1
Cc1ccc(NC(=S)NC(=O)c2ccc(-c3ccc(Cl)cc3)o2)c(O)c1,11,-3,-4,-2,0,-1
COc1ccc(C(=O)NC2CCc3ccccc32)cc1OC1CCN(C(C)C)CC1 (stereo not drawn),5,28*,5,-6,1,-6
Oc1ccc(Nc2nc3ccccc3nc2Nc2ccc(O)cc2)cc1,-12,5,27*,-7,4,4
Cc1ccc(C(=O)N=c2sccn2C)o1,0,8,1,2,0,-5
CCOc1ccc(S(=O)(=O)N(C)CC(=O)NC2CC2)cc1,12,14,-3,-3,0,-6
COc1ccc(C)cc1NC(=O)CN1C(=O)COc2ccc(C)cc21,4,-14,-11,22*,1,5
CCOc1cc2c3c(c1)C1(OCCO1)C(=O)N3C(C)(C)CC2C (stereo not drawn),2,-4,0,0,-2,-7
O=S(=O)(NCC(c1ccccc1)N1CCNCC1)c1ccc(Cl)cc1 (stereo not drawn),-3,3,15,-3,6,-6
Cc1cc(C(=O)Nc2c[nH]c(=O)[nH]c2=O)ccc1[N+](=O)[O-],7,0,2,4,1,1
SMILES,M4 PAM,M5 antag,M4 antag,M5 PAM,M4 ag,CHRM5 agonist
COc1cccc(NC(=O)COC(=O)c2ccc(C)c(S(=O)(=O)N3CCCCC3)c2)c1,-3,17,-9,-28,12,-1
O=C(COc1ccc(Br)cc1)NNC(=O)Cc1ccc(S(=O)(=O)N2CCOCC2)s1,7,0,-12,6,4,3
COc1ccc(NC(=O)CSc2nnc(C)n2C2CC2)cc1S(=O)(=O)N1CCOCC1,8,6,2,0,0,0
O=C(Cn1nc([N+](=O)[O-])nc1Br)NC(c1ccccc1)c1ccccc1,-7,8,30*,-4,2,-1
CCOc1ccc2nc(NC(=O)Nc3ccccc3)sc2c1,-5,2,5,-6,5,-1
Cc1occc1C(=O)N/N=C/c1ccc(N(C)C)cc1,-1,-15,-5,20*,1,4
Cn1c(Cc2ccccc2)nnc1SCC(=O)N1CCCCC1,11,-2,95*,2,-1,-1
Cc1nc2scc(-c3ccccc3)c2c(=O)o1,5,11,-9,23*,0,-2
CC(C)CC(C(=O)NC(C)(C)C)N(Cc1ccccc1Cl)C(=O)c1snc(C(N)=O)c1N (stereo not drawn),-6,-3,13,-3,0,-1
CC1CC(C)CN(S(=O)(=O)c2ccc(NC(=O)[C@@H]3CCCN3C(=O)c3cccs3)cc2)C1 (stereo partly drawn),-6,3,28*,-22,-1,-8
Cc1cc(C)n(C(=O)c2c([N+](=O)[O-])c(C)nn2C)n1,-8,12,9,-3,-1,-1
CN(C(=O)c1ccc(NC(=O)Cc2ccc(NC(=O)C3CCN(C(=O)C4CC4)CC3)cc2)cc1)C1CCCC1,20*,-1,-21,-5,0,-1
COc1ccccc1N1CCN(S(=O)(=O)c2ccc3c(c2)oc(=O)n3C)CC1,1,27*,2,-13,2,-2
c1ccc2scnc2c1,7,1,-3,4,1,2
Cc1ccc(S(=O)(=O)Nc2ccc3c(c2)nc(CCN2CCN(c4ccccn4)CC2)n3C)cc1,-12,14,17,-6,5,-9
O=C(c1ccccc1)N1CCN(c2ccc([N+](=O)[O-])c(NCC3CCCO3)c2)CC1 (stereo not drawn),5,9,-2,-4,7,-1
Cc1cccc(CS(=O)(=O)c2nnc([C@H](Cc3ccccc3)NC(=O)OC(C)(C)C)o2)c1,-16,8,67*,1,7,3
